Compounds with a hit are over-represented: about 3.5% of the library has one in this group of screens.
MrgX1 antag: blocks BAM8-22 activation of human MrgX1 receptor | Q96LB2 | MRGX1-HEK293 calcium flux, Fluo-4, BAM8-22 antagonism; active compounds read low | B-score at 10 µM | 310,000 compounds, 1.3% hits | AID 588676;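 active means calcium-response B-score plate-corrected more than 3 library SD below zero, starting fluorescence within 5 deviations, no agonist response on first addition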;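 further: peak minus trough fluorescence over baseline after final BAM8-22 challenge near maximal dose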
Target sequence (Q96LB2 whole entry, looked up): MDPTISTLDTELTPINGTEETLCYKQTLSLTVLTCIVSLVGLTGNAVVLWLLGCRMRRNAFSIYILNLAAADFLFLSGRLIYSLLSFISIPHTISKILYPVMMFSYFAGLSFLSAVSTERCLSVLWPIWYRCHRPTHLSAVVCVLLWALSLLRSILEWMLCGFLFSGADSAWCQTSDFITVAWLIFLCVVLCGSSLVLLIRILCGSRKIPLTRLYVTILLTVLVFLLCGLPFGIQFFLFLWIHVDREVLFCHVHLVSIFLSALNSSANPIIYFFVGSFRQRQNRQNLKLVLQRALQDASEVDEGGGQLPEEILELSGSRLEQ
MrgX1 allo act: allosterically activates human MrgX1 receptor signaling; MrgX1-HEK293, Fluo-4 calcium flux, FDSS; active compounds read high; 310,000 compounds, 0.63% hits; AID 588675; Q96LB2; B-score at 10 µM;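 active means plate-corrected calcium response at least 3 library SD above typical, normal starting fluorescence, not activating the receptor alone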;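 further: compound read alongside a low EC10 to EC30 dose of BAM8-22 agonist; peak minus trough fluorescence over baseline measured at the second addition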
RGS4 pot: RGS4 potentiation or activation; HEK293 M3R/inducible RGS4, carbachol calcium flux Fluo4; active compounds read low; B-score at 10 µM; 310,000 compounds, 0.92% hits; AID 463111;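 active means B-score of the integrated calcium signal more than 4 SD below the library mean, with starting fluorescence not abnormally high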;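 further: negative B-score means reduced calcium response which marks RGS4 activation or potentiation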
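System: HEK293 FlpIn-TREx cells, stable M3R, doxycycline-inducible RGS4. Timing: overnight RGS4 induction, 30 min dye load 37 °C, 20 min compound RT. Also added: carbachol, ECmax concentration. Measured by: Fluo4 fluorescence kinetic imaging of calcium. Evaluation: integrated calcium ratio converted to B score.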
RGS4 inh: human RGS4 inhibition; P49798; 310,000 compounds, 0.45% hits; HEK293 M3R/RGS4 inducible, Fluo-4 calcium flux; active compounds read high; triggered by carbachol at its EC20; AID 463165; B-score at 10 µM;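 active means B-score, a plate-corrected calcium signal, over three deviations above library mean, with baseline fluorescence within five deviations of library mean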;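 further: RGS4 expression induced by doxycycline in cells with stable M3 receptor; B-score is computed from the integrated fluorescence ratio over baseline after carbachol; higher B-score means a larger calcium signal and so more RGS4 inhibition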
Target sequence (P49798 whole entry, looked up): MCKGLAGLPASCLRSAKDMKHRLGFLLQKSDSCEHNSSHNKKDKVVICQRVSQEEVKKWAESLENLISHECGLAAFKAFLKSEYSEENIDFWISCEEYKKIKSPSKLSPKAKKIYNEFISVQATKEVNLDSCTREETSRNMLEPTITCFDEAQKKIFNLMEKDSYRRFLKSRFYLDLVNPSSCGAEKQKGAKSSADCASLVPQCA
MrgX1 agonist: activates human MrgX1 receptor signaling; Q96LB2; 310,000 compounds, 0.44% hits; B-score at 10 µM; MrgX1-HEK293 cells, Fluo-4 calcium fluorescence, agonist mode; active compounds read high;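 active means calcium response B-score plate-corrected fluorescence ratio at least 3 library SD, with starting fluorescence B-score inside 5 SD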
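Material: MrgX1-expressing HEK293 cells / Dosing: compound as first of three additions / Incubation: overnight seeding, then 1 h dark dye loading / Signal: Fluo-4 NW calcium fluorescence / Evaluation: B-scored fluorescence response ratio / Benchmarks: positive and negative control wells on each plate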
RGS4 inh valid: RGS4 inhibitor validation. calcium response, % at 10 µM. HEK293 M3R/RGS4, carbachol calcium Fluo-4 fluorescence; carbachol added at its EC20; 0 = buffer wells, 100 = carbachol control. 1,700 compounds, 65% hits. shares compounds with RGS4 inh;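 active means duplicate-averaged calcium response above the buffer-only control mean plus 5 SD of those controls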;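 further: integrated fluorescence ratio F max minus min over baseline F0; higher response in RGS4-induced cells means RGS4 inhibition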
RGS4 uninduced: counter-screen for RGS4 inhibitors: effect in non-induced cells; shares compounds with RGS4 inh; HEK293 M3R non-induced, carbachol calcium Fluo-4; submaximal (EC20) carbachol stimulus; buffer wells 0%, carbachol control wells 100%; activity (percent), % at 10 µM; 1,900 compounds, 20% hits; AID 493000; call rule not given here;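 further: RGS4 induction absent so cells express M3R without RGS4; higher means more calcium signal and flags a non-specific hit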
RGS4 inh ctr2: second RGS4 inhibitor counter-screen in uninduced cells lacking carbachol; shares compounds with RGS4 inh; HEK293 M3R/RGS4 non-induced, Fluo-4 calcium, no carbachol; normalised: buffer wells 0%, carbachol wells 100%; calcium response (agonist-mode artifact), % at 10 µM; 1,900 compounds, 22% hits;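 active means duplicate-averaged calcium rise in uninduced cells above buffer wells' mean plus 5 SD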
Of the large screens only hits and unclear results are named; the others gave an inactive call (follow-up assays come after a bar, where shown).

NNC(=O)CCCCCCCCCCOCCCCO	none
COc1cc(/C=C2\S/C(=N/S(=O)(=O)c3ccccc3)NC2=O)c([N+](=O)[O-])cc1OC	RGS4 inh 6.8 | RGS4 inh valid 30% | RGS4 uninduced 68% | RGS4 inh ctr2 inactive
Cc1cc(C(=O)Nc2sc(C)c(C)c2C#N)c(C)o1	RGS4 inh 7.5 | RGS4 inh valid 12% | RGS4 uninduced inactive | RGS4 inh ctr2 10%
CCN1C(=O)/C(=C2\SC(=S)N(c3c(C)n(C)n(-c4ccccc4)c3=O)C2=O)c2ccccc21	none
Cc1[nH]n(-c2ccc(Br)cc2)c(=O)c1C=Nc1ccc(S(=O)(=O)Nc2nccs2)cc1	RGS4 inh 18 | RGS4 inh valid 9.5% | RGS4 uninduced inactive | RGS4 inh ctr2 inactive
CC(C)Cc1nnc(NC(=O)c2cc(-c3ccncc3)nc3ccccc23)s1	none | RGS4 uninduced inactive | RGS4 inh ctr2 inactive
O=C(CN1C(=O)S/C(=C\C=C\c2ccccc2)C1=O)N1CCCCC1	none | RGS4 uninduced inactive | RGS4 inh ctr2 inactive
O=C(CN1C(=O)NC2(CCCC2)C1=O)N1CCN(S(=O)(=O)c2ccccc2F)CC1	none
Oc1ccc(C[C@@H]2CNC(=S)N2CCCCC2CCCCC2)cc1	RGS4 inh 5.3 | RGS4 inh valid 18% | RGS4 uninduced inactive | RGS4 inh ctr2 inactive
COc1ccc(C(=O)N/C(=C\c2cn(C)c3ccccc23)C(=O)NCCN2CCOCC2)cc1OC	none
O=C1/C(=C\c2cccnc2)Sc2ccccc21	RGS4 inh 5.1 | RGS4 inh valid 32% | RGS4 uninduced 36% | RGS4 inh ctr2 39%
CCOc1ccc(-c2nc(CN3CCCC(C(=O)N4CCOCC4)C3)c(C)o2)cc1 (stereo not drawn)	none
CC(=O)C1=C(O)C(=O)N(c2cc(C(C)(C)C)on2)C1c1ccc(Br)cc1 (stereo not drawn)	RGS4 inh 7.8 | RGS4 inh valid 44% | RGS4 uninduced 30% | RGS4 inh ctr2 inactive
O=C(CNC(=O)c1ccc(OC(F)F)cc1)Nc1cccc(S(=O)(=O)N2CCCC2)c1	none
O=C(/C=C/c1ccc([N+](=O)[O-])s1)N1CCCCC1	none
O=C1CCCC2=C1C(c1ccc(Cl)cc1)n1c(s/c(=C\c3ccc4ccncc4c3)c1=O)=N2 (stereo not drawn)	RGS4 inh 14 | RGS4 inh valid 42% | RGS4 uninduced inactive | RGS4 inh ctr2 196%
CCn1nc(NS(=O)(=O)c2ccc([N+](=O)[O-])cc2)c2cc3cccc(C)c3nc21	RGS4 inh 17 | RGS4 inh valid 22% | RGS4 uninduced 37% | RGS4 inh ctr2 inactive
CCOC(=O)c1ccccc1NC(=O)COC(=O)CCNS(=O)(=O)c1ccccc1	none
C=C1C(=O)O[C@@H]2C[C@@H](C)[C@@H]3C=CC(=O)[C@@]3(C)[C@@H](OC(C)=O)[C@H]12	RGS4 inh 7.6, MrgX1 agonist 33 | RGS4 inh valid 22% | RGS4 uninduced inactive | RGS4 inh ctr2 11%
CCCCCCSc1cc(-c2nc3cc(C)ccn3c2NC2CCCCC2)ccc1OC	none
Cc1ccc(NC(=O)COC(=O)c2ccc(=O)n(Cc3ccccc3)n2)cc1F	none
CCc1nnc(NC(=O)CSc2nc3cccnc3n2C2CCCCC2)s1	none
CCN(CC)CCCn1c(=S)[nH]c2cc(OC)c(OC)cc2c1=O	none
COC(=O)Nc1cccn(Cc2c(Cl)cccc2Cl)c1=O	RGS4 inh 8.4 | RGS4 inh valid 6.5% | RGS4 uninduced inactive | RGS4 inh ctr2 inactive
CC1C/C(=C/c2ccncc2)C(=O)/C(=C/c2ccncc2)C1 (stereo not drawn)	MrgX1 allo act 7.95, RGS4 inh 28.3 | RGS4 inh valid 120.5% | RGS4 uninduced inactive | RGS4 inh ctr2 7.5%
CCOC(=O)c1c(NC(=O)CSc2nnc(-c3ccccc3)n2CC)sc(C(C)=O)c1C	none
Cc1cc(C(=O)CN2C(=O)NC(c3ccccc3)(c3ccccc3)C2=O)c(C)n1Cc1ccco1	RGS4 inh 7.5 | RGS4 inh valid 17% | RGS4 uninduced inactive | RGS4 inh ctr2 inactive
CCCCCCCN1C(Nc2ccccc2)=NC[C@@H]1C	none (no result: RGS4 pot, RGS4 inh)
NC(=O)CC(NC(=O)Cc1ccc(Br)cc1)c1ccc(NC2CCC2)c([N+](=O)[O-])c1 (stereo not drawn)	none | RGS4 uninduced inactive | RGS4 inh ctr2 inactive
Cc1ccc(/C=C2/NC(=O)N(Cc3ccccc3)C2=O)o1	RGS4 inh 5 | RGS4 inh valid inactive | RGS4 uninduced inactive | RGS4 inh ctr2 36%

Assay outcomes from PubChem BioAssay.
